# Experimental data as given in ChEMBL document CHEMBL1128406, “Effects of tubercidin and its 5'-O-methyl ether on adenosine receptors and mediator release functions in mast cells” (1995).
# Experiments:
# [1] = system: CHO-K1-BH4; test: Compound is tested for cytotoxicity in Chinese hamster ovary cells (CHO-K1-BH4) in the absence of S-9 microsome fraction at concentration 0 micro M; format: functional, Cricetulus griseus
# Procedure, shortened: (§1)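 CHO-K1-BH4 cells exposed to the test article for 5 h with no exogenous S-9 microsome fraction, then given an overnight recovery period without compound. Relative cytotoxicity was scored afterwards, following the contract lab's CYT/CHO protocol.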
# [2] = system: CHO-K1-BH4; test: Compound is tested for cytotoxicity in Chinese hamster ovary cells (CHO-K1-BH4) in the presence of S-9 microsome fraction at concentration 360 micro M; format: functional, Cricetulus griseus
# Procedure, shortened: (§2)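 CHO-K1-BH4 cells exposed to the test article for 5 h with an S-9 microsome fraction present, then given an overnight compound-free recovery period. Relative cytotoxicity was assessed after recovery.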
# [3] = system: CHO-K1-BH4; test: Compound is tested for cytotoxicity in Chinese hamster ovary cells (CHO-K1-BH4) in the absence of S-9 microsome fraction at concentration 3.7 micro M; format: functional, Cricetulus griseus; procedure, shortened: as §1
# [4] = system: CHO-K1-BH4; test: Compound is tested for cytotoxicity in Chinese hamster ovary cells (CHO-K1-BH4) in the absence of S-9 microsome fraction at concentration 0.4 micro M; format: functional, Cricetulus griseus; procedure, shortened: as §1
# [5] = system: CHO-K1-BH4; test: Compound is tested for cytotoxicity in Chinese hamster ovary cells (CHO-K1-BH4) in the presence of S-9 microsome fraction at concentration 3.7 micro M; format: functional, Cricetulus griseus; procedure, shortened: as §2
# [6] = species on record: Mus musculus; test: Compound is evaluated for the ability to inhibit the passive cutaneous anaphylaxis (PCA) reaction in mouse in presence of Ag; format: functional
# [7] = system: CHO-K1-BH4; test: Compound is tested for cytotoxicity in Chinese hamster ovary cells (CHO-K1-BH4) in the presence of S-9 microsome fraction at concentration 37 micro M; format: functional, Cricetulus griseus; procedure, shortened: as §2
# [8] = system: CHO-K1-BH4; test: Compound is tested for cytotoxicity in Chinese hamster ovary cells (CHO-K1-BH4) in the absence of S-9 microsome fraction at concentration 37 micro M; format: functional, Cricetulus griseus; procedure, shortened: as §1
# [9] = system: CHO-K1-BH4; test: Compound is tested for cytotoxicity in Chinese hamster ovary cells (CHO-K1-BH4) in the absence of S-9 microsome fraction at concentration 360 micro M; format: functional, Cricetulus griseus; procedure, shortened: as §1
# [10] = system: CHO-K1-BH4; test: Compound is tested for cytotoxicity in Chinese hamster ovary cells (CHO-K1-BH4) in the absence of S-9 microsome fraction at concentration 11 micro M; format: functional, Cricetulus griseus; procedure, shortened: as §1
# [11] = system: CHO-K1-BH4; test: Compound is tested for cytotoxicity in Chinese hamster ovary cells (CHO-K1-BH4) in the presence of S-9 microsome fraction at concentration 114 micro M; format: functional, Cricetulus griseus; procedure, shortened: as §2
# [12] = system: CHO-K1-BH4; test: Compound is tested for cytotoxicity in Chinese hamster ovary cells (CHO-K1-BH4) in the presence of S-9 microsome fraction at concentration 1.1 micro M; format: functional, Cricetulus griseus; procedure, shortened: as §2
# [13] = system: CHO-K1-BH4; test: Compound is tested for cytotoxicity in Chinese hamster ovary cells (CHO-K1-BH4) in the absence of S-9 microsome fraction at concentration 1136 micro M; format: functional, Cricetulus griseus; procedure, shortened: as §1
# [14] = system: CHO-K1-BH4; test: Compound is tested for cytotoxicity in Chinese hamster ovary cells (CHO-K1-BH4) in the absence of S-9 microsome fraction at concentration 0.17 micro M; format: functional, Cricetulus griseus; procedure, shortened: as §1
# [15] = system: CHO-K1-BH4; test: Compound is tested for cytotoxicity in Chinese hamster ovary cells (CHO-K1-BH4) in the presence of S-9 microsome fraction at concentration 11 micro M; format: functional, Cricetulus griseus; procedure, shortened: as §2
# [16] = system: CHO-K1-BH4; test: Compound is tested for cytotoxicity in Chinese hamster ovary cells (CHO-K1-BH4) in the presence of S-9 microsome fraction at concentration 0.17 micro M; format: functional, Cricetulus griseus; procedure, shortened: as §2
# [17] = system: CHO-K1-BH4; test: Compound is tested for cytotoxicity in Chinese hamster ovary cells (CHO-K1-BH4) in the presence of S-9 microsome fraction at concentration 1136 micro M; format: functional, Cricetulus griseus; procedure, shortened: as §2
# [18] = system: CHO-K1-BH4; test: Compound is tested for cytotoxicity in Chinese hamster ovary cells (CHO-K1-BH4) in the absence of S-9 microsome fraction at concentration 1.1 micro M; format: functional, Cricetulus griseus; procedure, shortened: as §1
# [19] = system: CHO-K1-BH4; test: Compound is tested for cytotoxicity in Chinese hamster ovary cells (CHO-K1-BH4) in the presence of S-9 microsome fraction at concentration 0.1*10e-4 micro M; format: functional, Cricetulus griseus
# Procedure, shortened: (§3)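 CHO-K1-BH4 cells exposed to test article for 5 h, with or without exogenous S-9 microsome fraction, then recovered overnight without compound before relative cytotoxicity was scored.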
# [20] = system: CHO-K1-BH4; test: Compound is tested for cytotoxicity in Chinese hamster ovary cells (CHO-K1-BH4) in the absence of S-9 microsome fraction at concentration 0.1*10e-4 micro M; format: functional, Cricetulus griseus; procedure, shortened: as §3
# [21] = system: CHO-K1-BH4; test: Compound is tested for cytotoxicity in Chinese hamster ovary cells (CHO-K1-BH4) in the absence of S-9 microsome fraction at concentration 9 micro M; format: functional, Cricetulus griseus; procedure, shortened: as §3
# [22] = system: CHO-K1-BH4; test: Compound is tested for cytotoxicity in Chinese hamster ovary cells (CHO-K1-BH4) in the presence of S-9 microsome fraction at concentration 114*10e-4 micro M; format: functional, Cricetulus griseus; procedure, shortened: as §3
# [23] = system: CHO-K1-BH4; test: Compound is tested for cytotoxicity in Chinese hamster ovary cells (CHO-K1-BH4) in the absence of S-9 microsome fraction at concentration 1.1*10e-4 micro M; format: functional, Cricetulus griseus; procedure, shortened: as §3
# [24] = system: CHO-K1-BH4; test: Compound is tested for cytotoxicity in Chinese hamster ovary cells (CHO-K1-BH4) in the absence of S-9 microsome fraction at concentration 11.4*10e-4 micro M; format: functional, Cricetulus griseus; procedure, shortened: as §3
# [25] = system: CHO-K1-BH4; test: Compound is tested for cytotoxicity in Chinese hamster ovary cells (CHO-K1-BH4) in the absence of S-9 microsome fraction at concentration 114*10e-4 micro M; format: functional, Cricetulus griseus; procedure, shortened: as §3
# [26] = system: CHO-K1-BH4; test: Compound is tested for cytotoxicity in Chinese hamster ovary cells (CHO-K1-BH4) in the presence of S-9 microsome fraction at concentration 11.4*10e-4 micro M; format: functional, Cricetulus griseus; procedure, shortened: as §3
# [27] = system: CHO-K1-BH4; test: Compound is tested for cytotoxicity in Chinese hamster ovary cells (CHO-K1-BH4) in the presence of S-9 microsome fraction at concentration 1.1*10e-4 micro M; format: functional, Cricetulus griseus; procedure, shortened: as §3
smiles,measurement,setting,value
COC[C@H]1OC(n2ccc3c(N)ncnc32)[C@H](O)[C@@H]1O (stereo partly drawn),Inhibition,[1],0%
same,Inhibition,[2],99%
same,Inhibition,[3],12%
same,Inhibition,[4],0%
same,Inhibition,[5],2%
same,grade,[6],1.75
same,Inhibition,[7],36%
same,Inhibition,[8],30%
same,Inhibition,[9],37%
Nc1ncnc2c1ncn2[C@@H]1O[C@H](CO)[C@@H](O)[C@H]1O [ADENOSINE],Inhibition,[10],19%
same,Inhibition,[11],0%
same,Inhibition,[12],8%
same,Inhibition,[13],43%
same,Inhibition,[14],0%
same,Inhibition,[15],0%
same,Inhibition,[16],0.04%
same,Inhibition,[17],7%
same,Inhibition,[18],22%
Nc1ncnc2c1ccn2[C@@H]1O[C@H](CO)[C@@H](O)[C@H]1O [TUBERCIDIN],Inhibition,[19],4%
same,Inhibition,[20],10%
same,Inhibition,[21],11%
same,Inhibition,[22],100%
same,Inhibition,[23],16%
same,Inhibition,[24],92%
same,Inhibition,[25],100%
same,Inhibition,[26],80%
same,grade,[6],1.17
same,Inhibition,[27],9%
